ChEMBL document CHEMBL1131455, “5-HT3 antagonists derived from aminopyridazine-type muscarinic M1 agonists” (J Med Chem, 1998)

Experiments:
[1] = biological target: T1, Serotonin 3 (5-HT3) receptor (Rattus norvegicus, UniProt P35563+Q9JJ16); assay: Compound was evaluated for its binding affinity for 5-hydroxytryptamine 3 receptor by measuring displacement [3H]GR-65630 in rat cerebral cortex.; type: tissue-based
T1 sequence (P35563 whole entry): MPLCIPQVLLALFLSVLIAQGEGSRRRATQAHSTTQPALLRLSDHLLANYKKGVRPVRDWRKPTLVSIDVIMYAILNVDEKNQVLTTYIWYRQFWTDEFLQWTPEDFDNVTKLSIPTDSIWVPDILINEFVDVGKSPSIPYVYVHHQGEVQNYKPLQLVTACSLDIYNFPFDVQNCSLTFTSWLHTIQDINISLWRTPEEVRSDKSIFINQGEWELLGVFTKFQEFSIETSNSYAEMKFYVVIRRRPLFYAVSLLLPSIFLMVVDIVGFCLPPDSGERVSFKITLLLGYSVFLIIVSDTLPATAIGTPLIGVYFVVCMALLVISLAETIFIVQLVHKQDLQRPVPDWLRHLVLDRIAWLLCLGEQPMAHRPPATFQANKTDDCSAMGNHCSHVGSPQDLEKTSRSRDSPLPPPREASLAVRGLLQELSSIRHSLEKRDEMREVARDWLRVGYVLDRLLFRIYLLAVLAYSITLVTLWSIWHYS
T1 sequence (Q9JJ16 whole entry): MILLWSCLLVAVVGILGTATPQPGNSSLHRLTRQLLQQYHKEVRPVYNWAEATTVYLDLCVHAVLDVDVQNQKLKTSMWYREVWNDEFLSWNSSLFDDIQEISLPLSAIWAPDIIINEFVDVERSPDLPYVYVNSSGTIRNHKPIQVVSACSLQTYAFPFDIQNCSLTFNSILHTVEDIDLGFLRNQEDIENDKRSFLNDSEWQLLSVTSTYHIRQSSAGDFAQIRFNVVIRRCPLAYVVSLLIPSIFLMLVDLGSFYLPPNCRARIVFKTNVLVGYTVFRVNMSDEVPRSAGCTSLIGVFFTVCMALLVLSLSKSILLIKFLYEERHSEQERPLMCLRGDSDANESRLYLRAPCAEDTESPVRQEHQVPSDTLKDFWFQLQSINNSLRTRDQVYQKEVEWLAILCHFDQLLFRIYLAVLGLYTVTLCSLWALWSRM

[2] = biological target: Serotonin (5-HT) receptor; assay: Potency was evaluated on rabbit heart serotonergic receptors; parameters: species or system Oryctolagus cuniculus
[3] = biological target: T1, Serotonin 3 (5-HT3) receptor; assay: Compound was evaluated for its binding affinity for 5-hydroxytryptamine 3 receptor by measuring displacement of [3H]granisetron from rat cerebral cortex; type: tissue-based
How it was run: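 Male Sprague-Dawley rat cerebral cortex homogenized in cold 50 mM HEPES pH 7.5, then washed three times by centrifugation (48000g, 4 °C); roughly 2.5 mg protein/mL. […] Filters were presoaked 2 h in 0.3% polyethylenimine. Nonspecific binding defined with 100 nM zacopride; bound counted by liquid scintillation.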

[4] = biological target: T2, Muscarinic acetylcholine receptor M1 (Rattus norvegicus, UniProt P08482); assay: Compound was evaluated for its binding affinity for Muscarinic acetylcholine receptor M1 by measuring displacement of [3H]- pirenzepine from rat hippocampus; type: tissue-based
T2 sequence (P08482 whole entry): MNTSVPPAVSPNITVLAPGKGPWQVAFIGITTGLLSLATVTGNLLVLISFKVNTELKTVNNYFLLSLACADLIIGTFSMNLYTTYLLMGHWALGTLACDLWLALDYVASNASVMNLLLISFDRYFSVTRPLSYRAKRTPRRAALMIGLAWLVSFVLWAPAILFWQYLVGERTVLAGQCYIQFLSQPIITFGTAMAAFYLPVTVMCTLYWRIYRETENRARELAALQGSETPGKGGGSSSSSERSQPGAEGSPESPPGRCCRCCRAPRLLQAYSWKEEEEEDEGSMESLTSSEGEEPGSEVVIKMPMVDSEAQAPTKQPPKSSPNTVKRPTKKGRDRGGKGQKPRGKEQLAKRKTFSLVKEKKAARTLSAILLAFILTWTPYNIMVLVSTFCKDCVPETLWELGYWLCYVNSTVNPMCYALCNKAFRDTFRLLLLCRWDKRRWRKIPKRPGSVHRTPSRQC
How it was run: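 Adult rat hippocampus homogenized 1:200 w/v in 50 mM Na/K phosphate pH 7.4 with 1 mM EDTA and 0.1 mM PMSF. 0.5 mg tissue competed against [3H]pirenzepine (0.7-1 nM) for 2 h 30 min at 25 °C. Bound separated by filtration on 0.3% polyethylenimine-treated GF/C filters. Atropine defined nonspecific binding.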

[5] = biological target: T3, Muscarinic acetylcholine receptor M2 (Rattus norvegicus, UniProt P10980); assay: Compound was evaluated for its binding affinity for Muscarinic acetylcholine receptor M2 by measuring displacement of [3H]- NMS ligand from rat cardiac cells.
T3 sequence (P10980 whole entry): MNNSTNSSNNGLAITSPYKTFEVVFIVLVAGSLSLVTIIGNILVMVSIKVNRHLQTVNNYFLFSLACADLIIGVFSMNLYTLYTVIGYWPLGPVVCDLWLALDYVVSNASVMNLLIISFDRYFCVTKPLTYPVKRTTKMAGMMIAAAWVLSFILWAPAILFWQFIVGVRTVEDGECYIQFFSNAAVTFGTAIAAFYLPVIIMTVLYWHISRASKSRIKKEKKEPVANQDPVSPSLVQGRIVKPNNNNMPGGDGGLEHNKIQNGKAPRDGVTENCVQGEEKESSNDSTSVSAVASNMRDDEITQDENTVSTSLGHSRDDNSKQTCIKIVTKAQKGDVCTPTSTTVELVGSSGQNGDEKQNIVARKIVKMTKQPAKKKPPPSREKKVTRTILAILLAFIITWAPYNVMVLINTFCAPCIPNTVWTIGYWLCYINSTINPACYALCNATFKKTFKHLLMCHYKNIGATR
How it was run: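 Adult rat cardiac cells homogenized 1:200 w/v in 50 mM sodium phosphate pH 7.4. Competition run with 0.2 nM [3H]NMS, 0.5 mg tissue and varying unlabeled ligand concentrations for 1 h at 37 °C. Bound separated by GF/C filtration. Atropine used for nonspecific binding.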

[6] = biological target: T1, Serotonin 3 (5-HT3) receptor; assay: Compound was evaluated for its binding affinity for 5-hydroxytryptamine 3 receptor by measuring displacement [3H]GR-65630 in rat cerebral cortex; type: tissue-based

Cn1cc(-c2noc(C3CN4CCC3CC4)n2)c2ccccc21 (configuration not stated) gave an IC50 [1] of 0.0014 µM.

In the case of O=C(OC1C2CC3CC1N2CC3=O)c1c[nH]c2ccccc12 (configuration not stated), the pA2 [2] is reported as 9.8.

CN1CCN(c2cc(-c3ccccc3)cnn2)CC1 was tested, and the IC50 [3] was 0.036 µM, the Ki [4] was 62 µM and the Ki [5] was 80 µM.

With CN1CCN(c2nnc(-c3ccccc3)c3ccccc23)CC1 the IC50 [3] was 0.37 µM, the Ki [4] was 13 µM and the Ki [5] was 116 µM.

Molecule CN1CCN(c2ccc(-c3ccccc3)nn2)CC1 has an IC50 [3] of 0.425 µM, a Ki [4] of 15.6 µM and a Ki [5] of 71 µM.

Work on CN1CCN(c2nncc3ccccc23)CC1 yielded an IC50 [3] of 0.01 µM, a Ki [4] of 10 µM and a Ki [5] of 38 µM.

Molecule CN1[C@@H]2CC[C@H]1C[C@@H](OC(=O)c1cc(Cl)cc(Cl)c1)C2 [BEMESETRON] has a Ki [6] of 0.054 µM.

CCN(CC)CCNC(=O)c1cc(Cl)c(N)cc1OC [METOCLOPRAMIDE] was tested, and the Ki [6] was 0.348 µM.

CN1[C@@H]2CC[C@H]1C[C@@H](OC(=O)c1c[nH]c3ccccc13)C2 [TROPISETRON] showed a Ki [6] of 0.0032 µM.
